pKd: −log10 of the molar value.

These results are taken from ChEMBL document CHEMBL1914345 (Bioorg Med Chem Lett, 2011).

Assay [1] is described as follows: Inhibition of retinal rod CNGA1/CNGB1 expressed in Xenopus laevis oocytes assessed as blockade of cGMP-induced current at -50 mV holding potential by patch-clamp electrophysiology. The format is cell-based. Particulars: oocyte; read-out: Kd(app). Summed up: (§1)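 Heteromeric retinal CNGA1 plus CNGB1 channels expressed in Xenopus laevis oocytes. Currents activated by 2 mM cGMP and recorded at both +50 and -50 mV. Apparent Kd taken by fitting current amplitudes to a single-binding-site block equation.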

For assay [2], the system named is Oocyte. Briefly: Ratio of 2-(dimethylamino)ethyl 4-(octylamino)benzoate Kd(app) to compound Kd(app) for retinal rod CNGA1/CNGB1 expressed in Xenopus laevis oocytes. The format is cell-based.
Assay [3] has as its system Oocyte. Nature of the assay: Ratio of tetracaine Kd(app) to compound Kd(app) for retinal rod CNGA1/CNGB1 expressed in Xenopus laevis oocytes. The assay is classed as cell-based.
Assay [4] in a line: Inhibition of retinal rod CNGA1/CNGB1 expressed in Xenopus laevis oocytes assessed as blockade of cGMP-induced current at +50 mV holding potential by patch-clamp electrophysiology. Conditions: oocyte; read-out: Kd(app). The format is cell-based. A digest of the protocol:
as §1
(Patch clamp records ionic current or voltage across a cell membrane.)

The nature of assay [5]: Ratio of Kd(app) for sodium channel to Kd(app) for retinal rod CNGA1/CNGB1.

The pKd is the Kd on a negative log10 scale, so that one unit is a factor of ten. In the case of `CCCCCCCCNc1ccc(C(=O)OCCN(C)C)cc1F`, the pKd in assay [1] was 6.12; in assay [4], 6.70. Also, the Ratio stood at 8 in the assay with Oocyte [2] and 50 with Oocyte [3].
Take `CCCCCCCCNc1ccc(C(=O)OCCN(C)C)cc1[N+](=O)[O-]`: the pKd in assay [1] is 4.90; in assay [4], 5.10.
As to `CCCCCCCCNc1ccc(C(=O)OCCN(C)C)cc1C`, the results for the pKd in assay [1] and in assay [4] were 5.85 and 6.30, respectively.
Consider `CCCCNc1ccc(C(=O)OCCN(C)C)cc1C`, for which the pKd is 4.55 in assay [1] and 5.11 in assay [4].
For `CCCCNc1ccc(C(=O)OCCN(C)C)cc1Cl`, in that order: 4.89 and 5.52.
On to `CCCCCCCCNc1ccc(C(=O)OCCN(C)C)cc1OC`, for which the pKd was 5.52 in assay [1] and 5.90 in assay [4].
`CCCCNc1ccc(C(=O)OCC[N+](C)(C)CCCNCCCN)cc1`: the Ratio in assay [5] stood at 100.
On to `CCCCCCCCNc1ccc(C(=O)OCCN(C)C)c(Cl)c1`, for which the figures for the pKd in assay [1] and in assay [4] were 6.66 and 7.00, respectively. Besides, the Ratio in the assay on Oocyte [2] was determined as 8; in the assay with Oocyte [3], 50.
Turning to `CCCCNc1ccc(C(=O)OCCN(C)C)cc1[N+](=O)[O-]`, the pKd in assay [1] is 4.71; in assay [4], 5.26.
For `CCCCCCCCNc1ccc(C(=O)OCCN(C)C)cc1Br`, the values for the pKd in assay [1] and in assay [4] were 6.62 and 6.85, respectively. The Ratio was determined as 8 in the assay with Oocyte [2] and 50 in the assay on Oocyte [3].
On to `CCCCCCCCNc1ccc(C(=O)OCCN(C)C)cc1Cl`, for which the pKd in assay [1] was 6.42; in assay [4], 6.85. Besides, the Ratio in the assay on Oocyte [2] was 8; in the assay on Oocyte [3], 50.
For `CCCCNc1ccc(C(=O)OCCN(C)C)cc1OC`, the negative-log Kd (pKd) in assay [1] is 4.74; in assay [4], 5.37.
For `CCCCCCCCNc1ccc(C(=O)OCCN(C)C)cc1`, in that order: 5.76 and 6.10.
